Data taken from ChEMBL document CHEMBL1132470, “Structure-activity relationships of novel 2-substituted quinazoline antibacterial agents” (1999).
In brackets after ≈: the same amount, converted by molar mass.

Tests used:
Format in all cases: functional
Streptococcus pyogenes [1] = test: Antibacterial activity against Streptococcus pyogenes
Summary of the method: (§1)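 Run as a duplicate broth microdilution in Todd-Hewitt broth. An overnight culture was added to compound in 4% DMSO in water, giving about 10⁵-10⁶ CFU/well, and incubated at 37 °C. Growth was read as A595 at 24 h. MIC is given as a concentration range: complete inhibition at the upper concentration, viable cells at the lower. Ampicillin and tetracycline served as controls.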

Enterococcus faecalis = test: Antibacterial activity against Enterococcus faecalis (#29212); summary of the method: as §1
Streptococcus pyogenes [2] = test: Antibacterial activity against Streptococcus pyogenes (#49399)
Klebsiella pneumoniae = test: Antibacterial activity against Klebsiella pneumoniae (#13883)
Summary of the method: (§2)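 Bacteria were grown in nutrient broth at 37 °C. An overnight culture was added to compound in 4% DMSO/water, giving about 10⁵-10⁶ CFU/well, in duplicate. Absorbance at 595 nm was read after 24 h. MIC is reported as a range between the lowest concentration with complete growth inhibition and the next lower concentration with viable cells. Ampicillin and tetracycline were positive controls.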

Staphylococcus aureus = test: Antibacterial activity against Staphylococcus aureus (#13709)
Summary of the method: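 Trypticase soy broth culture was grown at 37 °C. The overnight suspension was mixed with compound in 4% DMSO in water, giving a final inoculum of about 10⁵-10⁶ CFU/well, in duplicate. Growth was read as A595 after 24 h. MIC is a concentration range, full inhibition at the higher and viability at the lower. Ampicillin and tetracycline were included as controls.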

Escherichia coli [3] = test: Antibacterial activity against Escherichia coli (#25922); summary of the method: as §2
Escherichia coli [4] = test: Antibacterial activity against Escherichia coli
Streptococcus pyogenes [5] = test: Antibacterial activity against Streptococcus pyogenes (#14289); summary of the method: as §1

SMILES | MIC (Streptococcus pyogenes [1]) [µM] | MIC (Escherichia coli [4]) [µM] | also measured
COC(=O)c1nc(Cl)c(NC2CCN(Cc3ccccc3)CC2)nc1N |  | > 50 | MIC (Streptococcus pyogenes [5]): > 50 µM
Nc1nc(N2CCC(Nc3ccc(C(=O)O)cc3)CC2)nc2ccccc12 | > 100 | > 100 | 
COc1cc2nc(N3CCC(Nc4ccc(C(=O)OC(C)(C)C)cc4)CC3)nc(O)c2cc1OC | > 100 | > 100 | 
COC(=O)c1ccc(NC2CCN(c3nc(N)c4cc(OC)c(OC)cc4n3)CC2)nc1 | 25 (≈ 11 µg/mL) | > 50 | 
COC(=O)c1ccc(NC2CCN(Cc3ccccc3)CC2)cc1 | > 25 | > 25 | 
COC(=O)c1nc(Cl)c(NC2CCN(C(=O)OC(C)(C)C)CC2)nc1N |  | > 25 | MIC (Streptococcus pyogenes [5]): > 25 µM
CC(C)(C)OC(=O)c1ccc(NC2CCN(C(=O)c3ccc4ccccc4c3)CC2)cc1 | > 25 | > 25 | 
COC(=O)c1nc(Cl)c(NC2CCNCC2)nc1N |  | > 25 | MIC (Streptococcus pyogenes [5]): > 25 µM
COc1ccc2[nH]c(N3CCC(Nc4ccc(C(=O)OC(C)(C)C)cc4)CC3)nc2c1 | > 100 | > 100 | 
CC(C)(C)OC(=O)c1ccc(NC2CCN(c3nc(N)c4ccccc4n3)CC2)cc1 | < 100 | < 100 | 
COc1ccc2[nH]c(N3CCC(Nc4ccc(C(=O)O)cc4)CC3)nc2c1 | > 25 | > 25 | 
COC(=O)c1nc(Cl)c(NNc2nc(N)c3cc(OC)c(OC)cc3n2)nc1N |  | > 50 | MIC (Streptococcus pyogenes [5]): > 50 µM
COc1cc2nc(N3CCC(Nc4ccc(C(=O)OC(C)(C)C)cc4)CC3)nc(N)c2cc1OC | 3 (≈ 1.44 µg/mL) | 6 (≈ 2.88 µg/mL) | MIC (Enterococcus faecalis): 6 µM (≈ 2.88 µg/mL); MIC (Streptococcus pyogenes [2]): 6 µM (≈ 2.88 µg/mL); MIC (Klebsiella pneumoniae): > 100 µM; MIC (Staphylococcus aureus): > 100 µM; MIC (Escherichia coli [3]): > 100 µM
COC(=O)c1nc(Cl)c(NC2CCN(c3nc(N)c4cc(OC)c(OC)cc4n3)CC2)nc1N |  | > 25 | MIC (Streptococcus pyogenes [5]): 12 µM (≈ 5.87 µg/mL)
O=C(O)c1ccc(NC2CCN(c3ccc4ccccc4c3)CC2)cc1 | > 25 | > 25 | 
COc1cc2nc(N3CCC(Nc4ccc(C(=O)OC(C)(C)C)cc4)CC3)nc(OC)c2cc1OC | < 100 | < 100 | 
COc1cc2nc(N3CCC(Nc4ccc(C(=O)OC(C)(C)C)cc4[N+](=O)[O-])CC3)nc(N)c2cc1OC |  | 25 (≈ 13.1 µg/mL) | MIC (Streptococcus pyogenes [5]): 50 µM (≈ 26.2 µg/mL)
COc1cc2nc(N3CCC(Nc4cnc(C(=O)O)c(N)n4)CC3)nc(N)c2cc1OC | > 25 | > 25 | 
CC(C)(C)OC(=O)c1ccc(NC2CCN(Cc3ccccc3)CC2)cc1 | > 25 | > 25 | 

More lines, main results first:

MIC (Streptococcus pyogenes [1]) [µM] | MIC (Escherichia coli [4]) [µM] | SMILES | also measured
5 (≈ 2.19 µg/mL) | 5 (≈ 2.19 µg/mL) | COC(=O)c1ccc(NC2CCN(c3nc(N)c4cc(OC)c(OC)cc4n3)CC2)cc1 | MIC (Enterococcus faecalis): 20 µM (≈ 8.75 µg/mL); MIC (Streptococcus pyogenes [2]): 5 µM (≈ 2.19 µg/mL); MIC (Klebsiella pneumoniae): > 100 µM; MIC (Staphylococcus aureus): > 100 µM; MIC (Escherichia coli [3]): > 100 µM
> 20 | > 20 | COc1cc2nc(N3CCC(Nc4ccc(C(=O)O)cc4)CC3)nc(OC)c2cc1OC | 
 | > 50 | COC(=O)c1ncc(NC2CCN(c3nc(N)c4cc(OC)c(OC)cc4n3)CC2)nc1N | MIC (Streptococcus pyogenes [5]): > 50 µM
> 20 | > 20 | COc1cc2nc(N3CCC(Nc4ccc(C(=O)O)cc4)CC3)nc(O)c2cc1OC | 
> 25 | > 25 | CC(C)(C)OC(=O)c1ccc(NC2CCN(S(=O)(=O)c3ccc4ccccc4c3)CC2)cc1 | 
> 20 | > 20 | COc1cc2nc(N3CCC(Nc4ccc(C(=O)O)cc4)CC3)nc(Nc3ccc(C)cc3)c2cc1OC | 
> 25 | > 25 | CC(C)(C)OC(=O)c1ccc(NC2CCNCC2)cc1 | 
> 25 | > 25 | O=C(O)c1ccc(NC2CCN(c3ncccn3)CC2)cc1 | 
> 20 | > 20 | COc1cc2cnc(N3CCC(Nc4ccc(C(=O)OC(C)(C)C)cc4)CC3)nc2cc1OC | 
> 50 | > 50 | COc1cc2nc(N3CCC(Nc4ccc(C(=O)O)cn4)CC3)nc(N)c2cc1OC | 
> 25 | > 25 | CC(C)(C)OC(=O)c1ccc(NC2CCN(c3ncccn3)CC2)cc1 | 
> 20 | > 20 | COc1cc2cnc(N3CCC(Nc4ccc(C(=O)O)cc4)CC3)nc2cc1OC | 
2.5 (≈ 1.42 µg/mL) | 10 (≈ 5.7 µg/mL) | COc1cc2nc(N3CCC(Nc4ccc(C(=O)OC(C)(C)C)cc4)CC3)nc(Nc3ccc(C)cc3)c2cc1OC | 
 | > 100 | COc1cc2nc(N3CCC(Nc4nc(N)c(C(=O)O)nc4Cl)CC3)nc(N)c2cc1OC | MIC (Streptococcus pyogenes [5]): > 100 µM
 | > 20 | COc1cc2nc(N3CCC(Nc4ccc(C(=O)O)cc4[N+](=O)[O-])CC3)nc(N)c2cc1OC | MIC (Streptococcus pyogenes [5]): > 20 µM
> 25 | > 25 | CC(C)(C)OC(=O)c1ccc(NC2CCN(c3ccc4ccccc4c3)CC2)cc1 | 
> 25 | > 25 | O=C(O)c1ccc(NC2CCN(S(=O)(=O)c3ccc4ccccc4c3)CC2)cc1 | 
> 25 | > 25 | O=C(O)c1ccc(NC2CCN(Cc3ccccc3)CC2)cc1 | 
> 25 | 0.4 (≈ 0.169 µg/mL) | COc1cc2nc(N3CCC(Nc4ccc(C(=O)O)cc4)CC3)nc(N)c2cc1OC | MIC (Enterococcus faecalis): > 100 µM; MIC (Streptococcus pyogenes [2]): > 25 µM; MIC (Klebsiella pneumoniae): 6 µM (≈ 2.54 µg/mL); MIC (Staphylococcus aureus): 6 µM (≈ 2.54 µg/mL); MIC (Escherichia coli [3]): 60 µM (≈ 25.4 µg/mL)
> 25 | > 25 | O=C(O)c1ccc(NC2CCN(C(=O)c3ccc4ccccc4c3)CC2)cc1 | 
